In ChEMBL document CHEMBL2417509, “Synthesis and biological evaluation of prodigiosene conjugates of porphyrin, estrone and 4-hydroxytamoxifen” (2013):

Assays:
Format in all cases: functional
OVCAR-4 = assay: Cytotoxicity against human OVCAR4 cells after 2 days by sulforhodamine B assay; settings: OVCAR-4, 48 h
Procedure, shortened: (§1)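 NCI60 multi-dose screen, 59 human tumour lines available. Cells exposed to compound across a 5-log mol/L concentration range for 2 days, then fixed and stained with sulphorhodamine B, optical density read. Growth inhibition calculated against time-zero control and untreated cells. GI50 derived from the dose series, average of two replicates.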

786-0 = assay: Cytotoxicity against human 786-0 cells after 2 days by sulforhodamine B assay; settings: 786-0, 48 h; procedure, shortened: as §1
A498 = assay: Cytotoxicity against human A498 cells after 2 days by sulforhodamine B assay; settings: A498, 48 h; procedure, shortened: as §1
K562 = assay: Cytotoxicity against human K562 cells after 2 days by sulforhodamine B assay; settings: K562, 48 h; procedure, shortened: as §1
SR = assay: Cytotoxicity against human SR cells after 2 days by sulforhodamine B assay; settings: 48 h
Procedure, shortened: (§2)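 NCI DTP NCI60 multi-dose screen (59 human tumour lines available). Cells exposed to compound over a 5-log mol/L concentration range for 2 days, then fixed and stained with sulphorhodamine B, with optical density read. Growth inhibition calculated relative to time-zero cells and untreated cells, giving GI50 (half-maximal growth inhibition concentration). Average of two replicates.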

RPMI-8226 = assay: Cytotoxicity against human RPMI8226 cells after 2 days by sulforhodamine B assay; settings: RPMI-8226, 48 h; procedure, shortened: as §1
M14 = assay: Cytotoxicity against human M14 cells after 2 days by sulforhodamine B assay; settings: M14, 48 h; for CC50: read-out: LC50 (the source's name); procedure, shortened: as §1
NCI-H23 = assay: Cytotoxicity against human NCI-H23 cells after 2 days by sulforhodamine B assay; settings: NCI-H23, 48 h; procedure, shortened: as §1
HOP-92 = assay: Cytotoxicity against human HOP92 cells after 2 days by sulforhodamine B assay; settings: HOP-92, 48 h; for CC50: read-out: LC50 (the source's name); procedure, shortened: as §1
NCI-H522 = assay: Cytotoxicity against human NCI-H522 cells after 2 days by sulforhodamine B assay; settings: NCI-H522, 48 h; procedure, shortened: as §1
SW-620 = assay: Cytotoxicity against human SW620 cells after 2 days by sulforhodamine B assay; settings: SW-620, 48 h; procedure, shortened: as §2
MDA-MB-468 = assay: Cytotoxicity against human MDA-MB-468 cells after 2 days by sulforhodamine B assay; settings: MDA-MB-468, 48 h; procedure, shortened: as §1
ACHN = assay: Cytotoxicity against human ACHN cells after 2 days by sulforhodamine B assay; settings: 48 h; procedure, shortened: as §1
HCC 2998 = assay: Cytotoxicity against human HCC2998 cells after 2 days by sulforhodamine B assay; settings: HCC 2998, 48 h; procedure, shortened: as §1
MCF7 = assay: Cytotoxicity against human MCF7 cells after 2 days by sulforhodamine B assay; settings: MCF7, 48 h; procedure, shortened: as §1
RXF 393 = assay: Cytotoxicity against human RXF393 cells after 2 days by sulforhodamine B assay; settings: RXF 393, 48 h; procedure, shortened: as §1
A549 = assay: Cytotoxicity against human A549/ATCC cells after 2 days by sulforhodamine B assay; settings: A549, 48 h; procedure, shortened: as §1
SNB-19 = assay: Cytotoxicity against human SNB19 cells after 2 days by sulforhodamine B assay; settings: SNB-19, 48 h; for CC50: read-out: LC50 (the source's name); procedure, shortened: as §2
CCRF-CEM = assay: Cytotoxicity against human CCRF-CEM cells after 2 days by sulforhodamine B assay; settings: 48 h; for CC50: read-out: LC50 (the source's name); procedure, shortened: as §1
MOLT-4 = assay: Cytotoxicity against human MOLT4 cells after 2 days by sulforhodamine B assay; settings: MOLT-4, 48 h; for CC50: read-out: LC50 (the source's name); procedure, shortened: as §1
COLO 205 = assay: Cytotoxicity against human COLO205 cells after 2 days by sulforhodamine B assay; settings: COLO 205, 48 h; procedure, shortened: as §1
SK-MEL-5 = assay: Cytotoxicity against human SK-MEL-5 cells after 2 days by sulforhodamine B assay; settings: SK-MEL-5, 48 h; procedure, shortened: as §1
HT-29 = assay: Cytotoxicity against human HT-29 cells after 2 days by sulforhodamine B assay; settings: HT-29, 48 h; procedure, shortened: as §1
MDA-MB-231 = assay: Cytotoxicity against human MDA-MB-231 cells after 2 days by sulforhodamine B assay; settings: MDA-MB-231, 48 h; procedure, shortened: as §1
SF-268 = assay: Cytotoxicity against human SF268 cells after 2 days by sulforhodamine B assay; settings: SF-268, 48 h; procedure, shortened: as §1
HL-60(TB) = assay: Cytotoxicity against human HL-60(TB) cells after 2 days by sulforhodamine B assay; settings: HL-60, 48 h; for CC50: read-out: LC50 (the source's name)
Procedure, shortened: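 NCI60 multi-dose screen: cells exposed to compound over a 5-log mol/L concentration range for 2 days, then fixed and stained with sulphorhodamine B and optical density read. Growth inhibition calculated relative to time-zero control and untreated cells; GI50 reported as average of two replicates.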

[1] = Cytotoxicity against human Hs578T cells after 2 days by sulforhodamine B assay; settings: Hs-578T, 48 h; for CC50: read-out: LC50 (the source's name); procedure, shortened: as §1
TK-10 = assay: Cytotoxicity against human TK10 cells after 2 days by sulforhodamine B assay; settings: TK-10, 48 h; procedure, shortened: as §2
BT-549 = assay: Cytotoxicity against human BT549 cells after 2 days by sulforhodamine B assay; settings: BT-549, 48 h; procedure, shortened: as §1
LOX IMVI = assay: Cytotoxicity against human LOXIMVI cells after 2 days by sulforhodamine B assay; settings: 48 h; procedure, shortened: as §1

## CC/C(=C(/c1ccc(OCCN(C)C)cc1)c1ccc(OC(=O)CCC(=O)C2=C(C)/C(=C/c3[nH]c(-c4ccc[nH]4)cc3OC)N=C2C)cc1)c1ccccc1
OVCAR-4
  GI50: 1.5 µM
  LC50 (concentration killing 50% of cells): 61.5 µM
  TGI: 14.8 µM
786-0
  GI50: 2.19 µM
  LC50 (concentration killing 50% of cells): > 100 µM
  TGI: 5.77 µM
A498
  GI50: 2.96 µM
  LC50: 44.2 µM
  TGI: 16.8 µM
K562
  GI50: 2.39 µM
  LC50 (concentration killing 50% of cells): > 100 µM
  TGI: 6.4 µM
SR
  GI50: 0.69 µM
  LC50 (concentration giving 50% net cell kill): > 100 µM
  TGI: 5.43 µM
RPMI-8226
  GI50: 1.65 µM
  LC50 (concentration killing 50% of cells present at time zero): > 100 µM
  TGI: 5.64 µM
M14
  GI50: 2.09 µM
  TGI: 5.19 µM
  CC50: > 100 µM
NCI-H23
  GI50: 4.03 µM
  LC50 (concentration killing 50% of cells): 70 µM
  TGI: 18.7 µM
HOP-92
  GI50: 0.76 µM
  TGI: 4.12 µM
  CC50: 26.4 µM
NCI-H522
  GI50: 1.95 µM
  LC50: 28 µM
  TGI: 5.89 µM
SW-620
  GI50: 0.76 µM
  LC50 (concentration killing 50% of cells): > 100 µM
  TGI: 2.6 µM
MDA-MB-468
  GI50: 3.06 µM
  LC50: 61.3 µM
  TGI: 15.5 µM
ACHN
  GI50: 2.61 µM
  LC50 (concentration killing 50% of cells): > 100 µM
  TGI: 17.1 µM
HCC 2998
  GI50: 3.83 µM
  LC50 (50% lethal concentration): 39.9 µM
  TGI: 14.3 µM
MCF7
  GI50: 0.03 µM
  LC50 (concentration giving 50% net cell kill): 39.9 µM
  TGI: 2.81 µM
RXF 393
  GI50: 2.35 µM
  LC50 (concentration killing 50% of cells): 73.3 µM
  TGI: 13 µM
A549
  GI50: 2.66 µM
  LC50 (concentration giving 50% net cell kill): 55.9 µM
  TGI: 10.6 µM
SNB-19
  GI50: 5.49 µM
  TGI: 21.9 µM
  CC50: 65.9 µM
CCRF-CEM
  GI50: 0.43 µM
  TGI: 7.21 µM
  CC50: > 100 µM
MOLT-4
  GI50: 0.98 µM
  TGI: 4.22 µM
  CC50: > 100 µM
COLO 205
  GI50: 1.9 µM
  LC50 (concentration killing 50% of cells): > 100 µM
  TGI: 7.26 µM
SK-MEL-5
  GI50: 1.53 µM
  LC50 (concentration killing 50% of cells): 5.25 µM
  TGI: 3.22 µM
HT-29
  GI50: 0.44 µM
  LC50: 45.7 µM
  TGI: 11.1 µM
MDA-MB-231
  GI50: 0.45 µM
  LC50: 20.3 µM
  TGI: 2.43 µM
SF-268
  GI50: 2.63 µM
  LC50 (concentration killing 50% of cells): > 100 µM
  TGI: 18.3 µM
HL-60(TB)
  GI50: 3.16 µM
  TGI: 8.98 µM
  CC50: > 100 µM
[1]
  GI50: 1.15 µM
  TGI: 4.68 µM
  CC50: 64.6 µM
TK-10
  GI50: 4.9 µM
  LC50: 41.7 µM
  TGI: 15.8 µM
BT-549
  GI50: 4.29 µM
  LC50 (concentration killing 50% of cells present at time zero): 66.9 µM
  TGI: 21.5 µM
LOX IMVI
  GI50: 0.44 µM
  LC50: 5.13 µM
  TGI: 1.62 µM

## CCC(=C(c1ccc(OCCN(C)C)cc1)c1ccc(OC(=O)CCCCC(=O)C2=C(C)/C(=C/c3[nH]c(-c4ccc[nH]4)cc3OC)N=C2C)cc1)c1ccccc1
OVCAR-4
  GI50: 4.37 µM
  LC50 (concentration killing 50% of cells): 70.8 µM
  TGI: 22.4 µM
786-0
  GI50: 4.79 µM
  LC50 (concentration killing 50% of cells): 52.5 µM
  TGI: 19 µM
A498
  GI50: 12.9 µM
  LC50: 53.7 µM
  TGI: 26.3 µM
K562
  GI50: 3.16 µM
  LC50 (concentration killing 50% of cells): 72.4 µM
  TGI: 12.6 µM
SR
  GI50: 3.02 µM
  LC50 (concentration giving 50% net cell kill): > 100 µM
  TGI: 20.9 µM
RPMI-8226
  GI50: 3.16 µM
  LC50 (concentration killing 50% of cells present at time zero): > 100 µM
  TGI: 19 µM
M14
  GI50: 1.82 µM
  TGI: 3.98 µM
  CC50: 8.71 µM
NCI-H23
  GI50: 12.6 µM
  LC50 (concentration killing 50% of cells): 69.2 µM
  TGI: 29.5 µM
HOP-92
  GI50: 1.12 µM
  TGI: 6.31 µM
  CC50: 47.9 µM
NCI-H522
  GI50: 3.55 µM
  LC50: 43.6 µM
  TGI: 14.4 µM
SW-620
  GI50: 3.16 µM
  LC50 (concentration killing 50% of cells): 34.7 µM
  TGI: 11.5 µM
MDA-MB-468
  GI50: 2.45 µM
  LC50: 41.7 µM
  TGI: 14.8 µM
ACHN
  GI50: 4.79 µM
  LC50 (concentration killing 50% of cells): 77.6 µM
  TGI: 22.9 µM
HCC 2998
  GI50: 13.2 µM
  LC50 (50% lethal concentration): 53.7 µM
  TGI: 26.9 µM
MCF7
  GI50: 0.05 µM
  LC50 (concentration giving 50% net cell kill): 4.68 µM
  TGI: 1.2 µM
RXF 393
  GI50: 3.89 µM
  LC50 (concentration killing 50% of cells): 44.7 µM
  TGI: 17.8 µM
A549
  GI50: 3.89 µM
  LC50 (concentration giving 50% net cell kill): 50.1 µM
  TGI: 15.8 µM
SNB-19
  GI50: 8.13 µM
  TGI: 23.4 µM
  CC50: 56.2 µM
CCRF-CEM
  GI50: 0.32 µM
  TGI: > 100 µM
  CC50: > 100 µM
MOLT-4
  GI50: 1.74 µM
  TGI: 25.1 µM
  CC50: > 100 µM
COLO 205
  GI50: 10.7 µM
  LC50 (concentration killing 50% of cells): 50.1 µM
  TGI: 22.9 µM
SK-MEL-5
  GI50: 1.62 µM
  LC50 (concentration killing 50% of cells): 6.03 µM
  TGI: 3.09 µM
HT-29
  GI50: 3.02 µM
  LC50: 74.1 µM
  TGI: 14.8 µM
MDA-MB-231
  GI50: 2 µM
  LC50: 33.9 µM
  TGI: 11.5 µM
SF-268
  GI50: 7.76 µM
  LC50 (concentration killing 50% of cells): > 100 µM
  TGI: 30.2 µM
HL-60(TB)
  GI50: 18.2 µM
  TGI: 41.7 µM
  CC50: 97.7 µM
[1]
  GI50: 5.01 µM
  TGI: 47.9 µM
  CC50: > 100 µM
TK-10
  GI50: 12.9 µM
  LC50: 50.1 µM
  TGI: 25.1 µM
BT-549
  GI50: 3.55 µM
  LC50 (concentration killing 50% of cells present at time zero): 41.7 µM
  TGI: 17 µM
LOX IMVI
  GI50: 2.04 µM
  LC50: 43.6 µM
  TGI: 5.13 µM
